Here are results for five compounds from ChEMBL document CHEMBL2086376, “Total synthesis of 2''',5'''-diepisilvestrol and its C1''' epimer: key structure activity relationships at C1''' and C2'''” (J Nat Prod, 2012).

Molecules are shown by their SMILES. Activity calls are given as the source filed them. No cut-off for these calls is given here.

In general, IC50 refers to the concentration that inhibits the measured activity by half. A lower IC50 goes with greater potency.

The species entered for one assay is Oryctolagus cuniculus. The assay can be described thus: Inhibition of translation in rabbit reticulocyte lysate by luciferase assay. In kind it is functional. The method, boiled down: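 Cell-free translation in rabbit reticulocyte lysate, final KCl 135 mM, programmed with 8 μg/mL capped FF/HCV/Ren bicistronic mRNA. Firefly and Renilla luciferase activities were the read-out.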

A short description of assay [1]: Cytotoxicity against human lung cancer cells. In kind it is functional. As to conditions: Cancer cell lines, read-out: ED50 (the source's name).
Assay [2] is described as follows: Cytotoxicity against human breast cancer cells. In kind it is functional. As to conditions: Cancer cell lines, read-out: ED50 (the source's name).
The test system of the next assay is A549. As to the kind of experiment: Cytotoxicity against human A549 cells. The class given is functional, cell-based.
Assay [3] in a line: Cytotoxicity against human colon cancer cells. As to conditions: Cancer cell lines. In kind it is functional, cell-based.
A further assay concerns Leukemia cell. As to the kind of experiment: Anticancer activity in patient with chronic lymphocytic leukemia. In kind it is functional. As to conditions: Homo sapiens, read-out: LC50 (the source's name).

Regarding `COC(=O)[C@H]1[C@@H](O)[C@@]2(O)c3c(OC)cc(O[C@@H]4O[C@@H]([C@@H](O)CO)CO[C@@H]4OC)cc3O[C@@]2(c2ccc(OC)cc2)[C@@H]1c1ccccc1`, the inhibition entry in the assay filed under Oryctolagus cuniculus is “Active”.
Still for that read-out and setting: next, `COC(=O)[C@H]1[C@@H](O)[C@@]2(O)c3c(OC)cc(O[C@H]4O[C@@H]([C@@H](O)CO)CO[C@@H]4OC)cc3O[C@@]2(c2ccc(OC)cc2)[C@@H]1c1ccccc1`: “inactive”.
Consider `COC(=O)[C@H]1[C@@H](O)[C@@]2(O)c3c(OC)cc(O[C@@H]4O[C@@H]([C@H](O)CO)CO[C@@H]4OC)cc3O[C@@]2(c2ccc(OC)cc2)[C@@H]1c1ccccc1`, for which the EC50 was 1.2 nM in assay [1] and 1.5 nM in assay [2]. The inhibition result in the assay filed under Oryctolagus cuniculus was “Active”.
As to `COC(=O)[C@H]1[C@@H](O)[C@@]2(O)c3c(OC)cc(O[C@@H]4O[C@@H]([C@@H](O)CO)CO[C@H]4OC)cc3O[C@@]2(c2ccccc2)[C@@H]1c1ccccc1`, the values for the IC50 (in the assay on A549; in assay [3]) were 130 nM and 10 nM, respectively.
For `COC(=O)[C@H]1[C@@H](O)[C@@]2(O)c3c(OC)cc(O[C@@H]4O[C@@H]([C@H](O)CO)CO[C@H]4OC)cc3O[C@@]2(c2ccc(OC)cc2)[C@@H]1c1ccccc1` [SILVESTROL], the CC50 in the assay with Leukemia cell was determined as 6.9 nM. The EC50 turned out to be 1.2 nM in assay [1] and 1.5 nM in assay [2].
